Inhibition data for 80 compounds are collected here from PubChem BioAssay AID743256 (The Scripps Research Institute Molecular Screening Center, 2014).

The structures appear in SMILES notation. About 1,300 (45%) of roughly 2,900 compounds were called active. The set was probably picked from earlier hits. A selection follows. A number with no mark means an inactive call.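 Rule for the calls: active = mean inhibition over the triplicate runs exceeds the activity threshold set in the earlier primary screen (cut at about 20% in these data); inactive = the rest.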

By inhibition is commonly meant the relative decrease from the control value, in per cent.

Sequence of Disintegrin and metalloproteinase domain-containing protein 10 (Homo sapiens) (O14672 214-748 limits assumed): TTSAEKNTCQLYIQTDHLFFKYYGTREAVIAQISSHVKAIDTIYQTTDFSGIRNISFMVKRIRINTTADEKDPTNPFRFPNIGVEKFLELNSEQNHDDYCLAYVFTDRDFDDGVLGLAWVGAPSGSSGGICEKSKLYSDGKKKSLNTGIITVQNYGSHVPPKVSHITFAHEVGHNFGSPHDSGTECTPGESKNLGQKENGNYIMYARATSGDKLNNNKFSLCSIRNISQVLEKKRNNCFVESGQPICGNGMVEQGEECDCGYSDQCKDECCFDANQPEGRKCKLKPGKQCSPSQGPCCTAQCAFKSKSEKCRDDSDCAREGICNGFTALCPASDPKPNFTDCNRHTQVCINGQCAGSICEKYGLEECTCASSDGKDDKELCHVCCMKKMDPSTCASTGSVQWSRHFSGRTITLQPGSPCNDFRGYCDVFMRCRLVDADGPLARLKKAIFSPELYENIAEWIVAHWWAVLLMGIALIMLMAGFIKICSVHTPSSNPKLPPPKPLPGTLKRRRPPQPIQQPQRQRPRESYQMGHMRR

The test has as its target Disintegrin and metalloproteinase domain-containing protein 10 (Homo sapiens) (UniProt O14672). Description: ADAM10 inhibitors, counter-screen for ADAM17 exosite inhibitor project, biochemical, FRET, human ADAM10 (AID 743256).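 Note: 0% = DMSO wells and 100% = marimastat wells.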 The note with it: recombinant ADAM10, EDANS/DABCYL FRET peptide cleavage, 3 h; at 6.95 µM; hits give high values. In short, it runs like this: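 Test system: ADAM10 / Amount: enzyme 2X stock at 20 nM / Medium: HEPES 50 mM, 0.01% Brij, pH 7.5 / Also added: DM2 FRET peptide substrate / Dosing: one dose / Timing: 30 min plus 3 h, 25 °C / Technique: FRET fluorescence readout / Measure: percent inhibition scaled between DMSO and marimastat control wells / Benchmarks: marimastat and DMSO wells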
With `NS(=O)(=O)c1ccc(NC(=O)COC(=O)C2(c3ccc(F)cc3)CCCC2)cc1`, the inhibition was 24.3% (active).

On to `CC(=O)Nc1ccc(S(=O)(=O)Oc2ccc(Br)cc2C(=S)N2CCOCC2)cc1`, for which the inhibition was 13.5%.

As for `Clc1ccc(C(Cn2ccnc2)OCc2ccsc2Cl)c(Cl)c1` (stereo not given), the inhibition is 22.7% (active).

With `Cc1ccc(OCCOCCOc2ccc(Br)cc2/C=N\NC(=O)c2ccncc2)cc1`, the inhibition is 13.6%.

With `COc1ccc(CN(C)C(=O)CC(c2ccccc2)c2ccccc2)cc1`, the inhibition is 7.1%.

With `Cc1cc(NC(=O)CN2C(=O)NC(CC(C)C)C2=O)no1` (stereo not given), the inhibition is 26.2% (active).

`Cc1ccc(-c2n[nH]c(=S)n2/N=C/c2cc3c(cc2[N+](=O)[O-])OCO3)cc1`: the inhibition is 4.16%.

For the compound `CC(C)(C)OC(=O)CNC(=O)c1[nH]cnc1C(=O)N[C@@H](Cc1ccccc1)C(=O)OCc1ccccc1`, the inhibition was 42.9% (active).

Consider `COc1ccc(S(=O)(=O)Nc2ccc(O)c(Sc3nc4ccccc4s3)c2)cc1`, for which the inhibition is 20.5% (active).

For `CCCCCC(=O)N1C[C@H](O)[C@@H](n2cc(COC(=O)c3ccccc3)nn2)C[C@@H]1c1ccc(C)cc1`, the inhibition was 22.1% (active).

Regarding `CC(C)(C)N1C(=O)[C@H]2[C@@H](c3ccc(Br)cc3)N3C(=O)N(c4cccc(Cl)c4)C(=O)[C@@]3(C)[C@H]2C1=O`, the inhibition was 22.2% (active).

As to `COc1ccc([C@@H]2[C@@H]3C(=O)N(C(C)(C)C)C(=O)[C@@H]3[C@]3(Cc4ccccc4)C(=O)N(c4cccc(Br)c4)C(=O)N23)cc1`, the inhibition was 28.6% (active).

Take `N/C(Cc1ccc([N+](=O)[O-])cc1)=N\OC(=O)COc1ccc2ccccc2c1`: the inhibition is 11.5%.

`C=CCC[C@@H](Cc1ccc(F)cc1)C(=O)O[C@H](CNC(=O)[C@H](CC=C)CC(=O)N(CCO)Cc1ccccc1)c1ccccc1`: the inhibition is 45.3% (active).

Take `O=C(CN1CCN(c2nc(-c3ccccc3)cs2)CC1)NCc1ccc2c(c1)OCO2`: the inhibition was 24.1% (active).

Take `CN(C)c1ccc(NC(=O)NC2CCCCN(Cc3ccc(Cl)cc3)C2=O)cc1` (stereo not given): the inhibition was 1.4%.

Consider `CCc1cccc(NC(=O)COC(=O)C2CCN(c3ccc(C(F)(F)F)cn3)CC2)c1`, for which the inhibition is 25.6% (active).

As to `O=C(c1ccccc1)N1CCN(c2ccc([N+](=O)[O-])c(NCc3ccco3)c2)CC1`, the inhibition is 14.8%.

Consider `C=CCOc1ccccc1/C=N/NC(=O)Cc1ccccc1`, for which the inhibition was -0.63%.

In the case of `Cc1ccc(NC(=S)NNC(=O)CSc2nnc(SCc3ccccc3Cl)s2)cc1`, the inhibition was 37.1% (active).

Regarding `Cc1ccc(S(=O)(=O)NCCSc2ccccc2)cc1[N+](=O)[O-]`, the inhibition was 6.91%.

Consider `COc1ccc(-c2cc(C3CCN(c4ncccc4[N+](=O)[O-])CC3)[nH]n2)cc1`, for which the inhibition was 27.1% (active).

For the compound `O=C(OCc1ccc(-c2ccccc2)cc1)c1cccc(O)c1`, the inhibition was 22.9% (active).

On to `O=C(COC(=O)CCCSc1nc2ccccc2[nH]1)Nc1ccc(Oc2ccccc2)cc1`, for which the inhibition is 39.3% (active).

As for `O=C(CSc1nc(-c2ccccc2)cs1)Nc1cccc([N+](=O)[O-])c1`, the inhibition was 24.3% (active).

As for `COC(=O)c1c(C)[nH]c(C(=O)/C=C/c2ccc(Cl)cc2)c1C`, the inhibition is -38.4%.

For `CCn1c(Cc2cccs2)nnc1SCC(=O)c1ccc(C)cc1`, the inhibition is 2.71%.

For the compound `COc1ccc(CC(=O)c2ccc(O)cc2O)cc1OC`, the inhibition was 6.86%.

For `FC(F)(F)Oc1ccccc1C(c1nnnn1C1CCCCC1)N1CCN(C/C=C/c2ccccc2)CC1` (stereo not given), the inhibition is 17.1%.

As for `COc1ccc(C(CNC(=O)c2cc(S(=O)(=O)Nc3cccc(C)c3)ccc2C)N2CCCC2)cc1` (stereo not given), the inhibition is 6.83%.

In the case of `CC[C@@]12C(=O)N(c3ccccc3)C(=O)N1[C@H](c1ccc(Br)cc1)[C@@H]1C(=O)N(C(C)(C)C)C(=O)[C@@H]12`, the inhibition was 6.71%.

For the compound `O=C(CSCc1ccc(Br)cc1)Nc1ccc(S(=O)(=O)N2CCCCCC2)cc1`, the inhibition was 23% (active).

For `COc1ccc(C(=O)NN2C(=O)C3C(c4ccccc4)C=CC(c4ccccc4)C3C2=O)cc1` (stereo not given), the inhibition is 25.6% (active).

As to `CCOc1ccc(Nc2nc(Cc3nnc(SCC(=O)c4ccc(C)cc4)o3)cs2)cc1`, the inhibition is 17.9%.

As for `O=C(Cc1ncc(C(F)(F)F)cc1Cl)Nc1cccc(Br)c1`, the inhibition was 6.87%.

As to `CS(=O)(=O)Nc1cccc(C2=NN(S(=O)(=O)c3ccccc3)C(c3cccs3)C2)c1` (stereo not given), the inhibition was 11.9%.

As for `CN(C(=O)c1cccc(NC(=O)Cc2cccc([N+](=O)[O-])c2)c1)C1CCCCC1`, the inhibition was 19.9% (active).

For the compound `O=C(NCc1ccccc1)C1=C[C@@H](c2ccc(C(F)(F)F)cc2)C[C@@H](OCc2ccc(CO)cc2)O1`, the inhibition was 44.5% (active).

Regarding `C=CC[C@H](CC(=O)N(CCO)Cc1ccccc1)C(=O)N[C@@H](COC(=O)[C@@H](CC=C)Cc1ccc(F)cc1)Cc1ccccc1`, the inhibition is 25.1% (active).

For the compound `O=C(COC(=O)c1ccccc1)Nc1ccccc1Sc1ccccc1`, the inhibition is 20.3% (active).

Consider `CCOc1ccc(N2C(=O)CC(N(CCc3ccc(OC)c(OC)c3)C(=S)Nc3ccccc3)C2=O)cc1` (stereo not given), for which the inhibition was 4.08%.

On to `COc1ccc(C(=O)Nc2ccc(C3(C#N)CCCC3)cc2)cc1OC`, for which the inhibition was -1.52%.

On to `O=C(Nc1ccc(C(=O)NCc2ccccc2Cl)cc1)C1=CSCCO1`, for which the inhibition is 9.95%.

For the compound `COc1cccc(CNc2nc(C(F)(F)F)nc3ccccc23)c1`, the inhibition was 8.29%.

Take `COc1ccc(CC(N)c2csc(NC(=O)NC(c3ccccc3)c3ccccc3)n2)cc1` (stereo not given): the inhibition was 5.76%.

On to `Cc1ccc(/C=N/NC(=O)CSc2nc3ccccc3o2)cc1`, for which the inhibition was 5.15%.

As to `COc1cc(/C=N/n2c(C)n[nH]c2=S)ccc1OCc1ccccc1`, the inhibition is -1.14%.

As for `CC(C)C(=O)Nc1cccc(NC(=S)NC(=O)C(c2ccccc2)c2ccccc2)c1`, the inhibition is 31.3% (active).

Turning to `CCCN(CC(=O)NC(=O)NC1CCCCC1)CC(=O)Nc1cc(Cl)ccc1Cl`, the inhibition was 43.7% (active).

On to `COc1ccc(S(=O)(=O)N2CCCCC2)cc1Br`, for which the inhibition was 10.7%.

On to `COc1cc(NC(=O)CCS(=O)(=O)c2ccc3c(c2)oc(=O)n3C)cc(OC)c1`, for which the inhibition is 11.3%.

Consider `Cc1ccc(C(=O)Nc2ccc(C)c(S(=O)(=O)N(C)C)c2)s1`, for which the inhibition is 19.2%.

Consider `Cc1onc(C(=O)NN)c1-c1csc(COc2ccccc2)n1`, for which the inhibition was -5.47%.

Regarding `S=C(NCc1ccc(Cl)cc1)NC12CC3CC(CC(C3)C1)C2`, the inhibition is 22.6% (active).

With `C=CC(COCc1ccccc1)N(CC(=O)OC)S(=O)(=O)c1cc(Br)ccc1OC` (stereo not given), the inhibition was 13.2%.

Regarding `O=C(C[C@H]1C(=O)N(c2ccc(F)c(F)c2)C[C@@H]1Cc1ccccc1)Nc1ccccc1`, the inhibition is 26.5% (active).

`CC(C)(C)c1ccc(S(=O)(=O)NCC2CCN(C(=O)C(=O)c3cc4ccccc4o3)CC2)cc1`: the inhibition is 24.1% (active).

Consider `COc1ccccc1C(=O)NCC(=O)OCC(=O)NNC(=O)c1ccc(Br)cc1`, for which the inhibition is 3.18%.

Regarding `O=C(CSc1nnc(Nc2ccccc2)s1)Nc1cccnc1Cl`, the inhibition was 10.6%.

Take `COc1ccc(C(N)c2csc(NC(=O)Nc3cccc(C(F)(F)F)c3)n2)cc1` (stereo not given): the inhibition is 14.4%.

As for `CCN1C(=O)C(CC(=O)Nc2cc(C)ccc2C)SC1=Nc1ccc(S(N)(=O)=O)cc1` (stereo not given), the inhibition is 5.34%.

Regarding `Cc1ccc(-n2c(COc3ccccc3)nnc2SCC(=O)Nc2ccc3c(c2)OCCO3)cc1`, the inhibition is 25.8% (active).

Regarding `O=C(Cc1ccc(Cl)c(Cl)c1)Nc1ccc(SC(F)F)cc1`, the inhibition is 43.3% (active).

As for `CCOc1ccccc1CNS(=O)(=O)c1cc(-c2cc(C)no2)ccc1C`, the inhibition is 1.34%.

Regarding `COc1ccc(Cn2cc(CN3CCS(=O)(=O)N(Cc4ccc(-c5cccc(Cl)c5)cc4)C(C)C3=O)nn2)cc1` (stereo not given), the inhibition is 18%.

On to `Cn1nc(C(F)(F)F)c(C(=O)Nc2cccc(C(F)(F)F)c2)c1SCc1ccc(Cl)cc1`, for which the inhibition is 37.8% (active).

Regarding `Cc1nnc(SCC(=O)Nn2cnnc2)s1`, the inhibition was -7.63%.

For the compound `Cc1ccccc1C(=O)Nc1ccccc1Sc1ccccc1`, the inhibition was 10.7%.

Regarding `Cc1ccc(-c2nnc(SCC(=O)Nc3ccc(Oc4ccccc4)cc3)n2Cc2ccco2)cc1`, the inhibition was 30.9% (active).

With `COc1ccc(Cl)cc1NC(=O)COC(=O)C(CC(C)C)N1C(=O)C2CC=CCC2C1=O` (stereo not given), the inhibition is 17.9%.

For `Cn1c(=O)c2c(nc(N/N=C/c3cccs3)n2Cc2ccc(Br)cc2)n(C)c1=O`, the inhibition was -80.2%.

Consider `Cc1ccc(S(=O)(=O)N2CCN(C(=O)COC(=O)c3c(C)cc(C)cc3C)CC2)c(C)c1`, for which the inhibition is 18.9%.

For the compound `COc1cccc(/C=N/NC(=O)c2cccc([N+](=O)[O-])c2)c1OS(=O)(=O)c1ccc(C)cc1`, the inhibition is 27.1% (active).

Take `Cc1cc(C)cc(NC(=S)NCCc2c[nH]c3ccccc23)c1`: the inhibition is 14%.

`O=C(CSc1nc(Nc2ccccc2)nc(N2CCOCC2)n1)Nc1cc(Cl)ccc1O`: the inhibition is 33.4% (active).

For `C=C(C)COc1ccc(-c2n[nH]c(C)c2-c2ccccc2)c(O)c1`, the inhibition is 40.8% (active).

Take `C[C@@H]1CN([C@H](C)CO)C(=O)c2cc(-c3ccc(F)cc3)cnc2O[C@H]1CN(C)C(=O)c1ccc(F)cc1`: the inhibition was 12.7%.

For `COc1cccc(NC(=O)C2C(c3ccccc3)C2(Cl)Cl)c1` (stereo not given), the inhibition is 34.2% (active).

For `CC(=O)Nc1ccc(S(=O)(=O)N2CCN(CCCOc3cc(C)ccc3C)CC2)cc1`, the inhibition was 12.4%.

Take `O=C1[C@H]2[C@@H](c3ccc(C(F)(F)F)cc3)N[C@]3(CCCN(Cc4ccc(Br)cc4)C3=O)[C@H]2C(=O)N1Cc1ccccc1`: the inhibition is 32.2% (active).
